Results: ChEMBL document CHEMBL1128739, “Structure-activity relationships in the 8-amino-6,7,8,9-tetrahydro-3H-benz[e]indole ring system. 2. Effects of 8-amino nitrogen substitution on serotonin receptor binding and pharmacology” (J Med Chem, 1995)
The source made the active and inactive calls. The calls are words filed in the database; no cut-off is given here.

Columns and labels:
[1] = biological target: T1, 5-hydroxytryptamine receptor 1B (Homo sapiens, UniProt P28222); test: In vitro binding affinity against cloned mammalian 5-hydroxytryptamine 1D receptor beta expressed in CHO cells, by using [3H]5-HT as radioligand; assay type: cell-based
Summary of the method: (§1)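 Membranes from CHO cells stably expressing the cloned receptor, made by mechanical disruption in ice-cold Tris/EDTA/EGTA pH 7.4 and differential centrifugation. [3H]serotonin at 1.7 nM in 50 mM Tris, 5 mM MgCl2, 0.1% ascorbic acid, pH 7.4. 11 drug concentrations in duplicate, 1 h at room temperature protected from light, then filtration. Excess serotonin defines nonspecific binding. One-site IC50 fit, Ki by Cheng-Prusoff.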

[2] = biological target: 5-hydroxytryptamine receptor 1D (Homo sapiens, UniProt P28221); test: In vitro binding affinity against cloned mammalian 5-hydroxytryptamine 1D receptor alpha expressed in CHO cells, by using [3H]5-HT as radioligand; assay type: cell-based
Summary of the method: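 Competition binding on CHO-cell membranes (20-60 μg protein) in 50 mM Tris, 5 mM MgCl2, 0.1% ascorbic acid, pH 7.4. Nonspecific binding defined with excess serotonin. 11 drug concentrations, each in duplicate. Incubated 1 h at room temperature, protected from light, then filtered and scintillation counted. IC50 taken from a one-site fit; Ki by Cheng-Prusoff.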

[3] = biological target: T2, D(2) dopamine receptor (Rattus norvegicus, UniProt P61169); test: In vitro binding affinity against cloned mammalian Dopamine receptor D2 expressed in CHO cells using [3H]U-86170 as radioligand; assay type: cell-based; conditions: read-out: Ki
Summary of the method: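 Membranes from CHO cells (20-60 μg protein) in 20 mM HEPES, 10 mM MgSO4, pH 7.4. Nonspecific binding defined with excess haloperidol. 11 concentrations, each in duplicate. Incubated 1 h at room temperature, then filtered and counted. IC50 from a one-site competition fit, converted to Ki by Cheng-Prusoff.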

[4] = biological target: D(3) dopamine receptor (Rattus norvegicus, UniProt P19020); test: In vitro binding affinity against cloned mammalian Dopamine receptor D3 expressed in CHO cells by, using [3H]-spiperone as radioligand; assay type: cell-based; conditions: read-out: Ki
[5] = system: Rattus norvegicus; test: (§2) The compound was tested in vivo for biochemical effect against the changes in different brain area levels of DOPA in reserpinized rat limbic system at dose 12.5 uM/kg; Partial effect; assay type: functional, organism-based
Summary of the method: (§3)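 Male Sprague-Dawley rats (200-300 g) pretreated with reserpine 5 mg/kg sc 18 h before. Injection volume 5 mL/kg, test solutions at neutral pH. DOPA and 5-HTP in limbic system, striatum and hemispheres measured by HPLC with electrochemical detection. Dose-response curves from four to six dose levels (n = 4) per brain area.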

[6] = system: Rattus norvegicus; test: In vivo changes in different brain area levels of 5-HTP in reserpinized rat corpus striatum.; assay type: functional
Summary of the method: (§4)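 Male Sprague-Dawley rats (200-300 g) pretreated with reserpine 5 mg/kg sc 18 h before. Injection volume 5 mL/kg at neutral pH. Brain-region 5-HTP measured by HPLC with electrochemical detection. Dose-response curves used four to six doses, n = 4.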

[7] = system: Rattus norvegicus; test: The compound was tested in vivo for biochemical effect against the changes in different brain area levels of DOPA in reserpinized rat hemispheres (mainly cortex)at dose 12.5 uM/kg; Inactive; assay type: functional, organism-based
[8] = system: Rattus norvegicus; test: In vivo changes in different brain area levels of 5-HTP in reserpinized rat limbic system.; assay type: functional; summary of the method: as §4
[9] = system: Rattus norvegicus; test: In vivo for biochemical effect against brain area levels of 5-HTP in reserpinized rat hemispheres (mainly cortex).; assay type: functional; summary of the method: as §3
[10] = system: Rattus norvegicus; test: The compound was tested in vivo for biochemical effect against the changes in different brain area levels of DOPA in reserpinized rat corpus striatum at dose 12.5 uM/kg; Inactive; assay type: functional, organism-based; summary of the method: as §3
[11] = biological target: T2, D(2) dopamine receptor; test: Binding affinity rat Dopamine receptor D2 expressed in CHO-K1 cells by [3H]U-86170 displacement.; assay type: cell-based
[12] = biological target: T1, 5-hydroxytryptamine receptor 1B; test: The compound was tested in vitro for binding affinity against cloned mammalian 5-hydroxytryptamine 1D receptor beta expressed in CHO cells, by using [3H]5-HT as radioligand; assay type: cell-based; parameters: concentration or dose not given beside the values; conditions: concentration not given here; summary of the method: as §1
[13] = system: Rattus norvegicus; test: The compound was tested in vivo for biochemical effect against the changes in different brain area levels of DOPA in reserpinized rat limbic system at dose 3.1 uM/kg; Inactive; assay type: functional, organism-based; summary of the method: as §3
[14] = system: Rattus norvegicus; test: The compound was tested in vivo for biochemical effect against the changes in different brain area levels of DOPA in reserpinized rat corpus striatum at dose 3.1 uM/kg; Inactive; assay type: functional, organism-based; summary of the method: as §3
[15] = system: Rattus norvegicus; test: The compound was tested in vivo for biochemical effect against the changes in different brain area levels of DOPA in reserpinized rat hemispheres (mainly cortex)at dose 3.1 uM/kg; Inactive; assay type: functional, organism-based; summary of the method: as §3
[16] = system: Rattus norvegicus; test: The compound was tested in vivo for biochemical effect against the changes in different brain area levels of DOPA in reserpinized rat hemispheres (mainly cortex) at dose of 3.1 micro/kg; Inactive; assay type: functional, organism-based; summary of the method: as §3
[17] = system: Rattus norvegicus; test: The compound was tested in vivo for biochemical effect against the changes in different brain area levels of DOPA in reserpinized rat limbic system at dose 3.1 umol/kg; Partial effect; assay type: functional, organism-based; summary of the method: as §3
[18] = system: Rattus norvegicus; test: The compound was tested in vivo for biochemical effect against the changes in different brain area levels of DOPA in reserpinized rat corpus striatum at dose 3.1 umol/kg; Partial effect; assay type: functional, organism-based; summary of the method: as §3
[19] = system: Rattus norvegicus; test: The compound was tested in vivo for biochemical effect against the changes in different brain area levels of DOPA in reserpinized rat hemispheres (mainly cortex)at dose 3.1 umol/kg; Inactive; assay type: functional, organism-based; summary of the method: as §3
[20] = system: Rattus norvegicus; test: The compound was tested in vivo for biochemical effect against the changes in different brain area levels of DOPA in reserpinized rat corpus striatum; assay type: functional; summary of the method: as §3
[21] = system: Rattus norvegicus; test: The compound was tested in vivo for biochemical effect against the changes in different brain area levels of DOPA in reserpinized rat limbic system; assay type: functional
Summary of the method: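 Rats (male Sprague-Dawley, 200-300 g) received reserpine 5 mg/kg sc 18 h before. Injections 5 mL/kg at neutral pH. DOPA accumulation measured by HPLC with electrochemical detection as an index of DA or NE synthesis rate. Four to six dose levels, n = 4. ED50 from a sigmoidal fit.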

[22] = system: Rattus norvegicus; test: The compound was tested in vivo for biochemical effect against the changes in different brain area levels of DOPA in reserpinized rat hemispheres (mainly cortex)at dose 12.5 uM/kg; inactive; assay type: functional, organism-based; summary of the method: as §3
[23] = biological target: D(3) dopamine receptor (Rattus norvegicus) (UniProt P19020); test: The compound was tested in vitro for binding affinity against cloned mammalian Dopamine receptor D3 expressed in CHO cells by, using [3H]spiperone as radioligand; inactive at 10E-6 M; assay type: cell-based
[24] = system: Rattus norvegicus; test: as §2; assay type: functional, organism-based; remark: listed apart in the source
[25] = system: Rattus norvegicus; test: The compound was tested in vivo for biochemical effect against the changes in different brain area levels of DOPA in reserpinized rat corpus striatum at dose 12.5 uM/kg; Partial effect; assay type: functional, organism-based; summary of the method: as §3
[26] = system: Rattus norvegicus; test: The compound was tested in vivo for biochemical effect against the changes in different brain area levels of DOPA in reserpinized rat limbic system at does 12.5 uM/kg; Partial effect; assay type: functional, organism-based; summary of the method: as §3
[27] = system: Rattus norvegicus; test: The compound was tested in vivo for biochemical effect against the changes in different brain area levels of DOPA in reserpinized rat hemispheres (mainly cortex)at does 12.5 uM/kg; Inactive; assay type: functional, organism-based; summary of the method: as §3

T1 sequence (P28222 whole entry): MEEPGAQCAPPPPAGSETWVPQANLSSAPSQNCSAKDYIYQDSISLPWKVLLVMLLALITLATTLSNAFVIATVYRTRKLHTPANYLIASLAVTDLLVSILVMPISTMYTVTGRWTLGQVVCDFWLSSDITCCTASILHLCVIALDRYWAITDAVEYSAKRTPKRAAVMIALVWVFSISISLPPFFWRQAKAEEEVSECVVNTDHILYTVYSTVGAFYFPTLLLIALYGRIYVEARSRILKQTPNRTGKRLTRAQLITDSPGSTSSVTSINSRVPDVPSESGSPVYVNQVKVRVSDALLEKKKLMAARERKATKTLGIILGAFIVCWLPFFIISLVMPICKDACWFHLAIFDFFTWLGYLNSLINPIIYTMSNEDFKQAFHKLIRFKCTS
Sequence of 5-hydroxytryptamine receptor 1D (P28221 whole entry): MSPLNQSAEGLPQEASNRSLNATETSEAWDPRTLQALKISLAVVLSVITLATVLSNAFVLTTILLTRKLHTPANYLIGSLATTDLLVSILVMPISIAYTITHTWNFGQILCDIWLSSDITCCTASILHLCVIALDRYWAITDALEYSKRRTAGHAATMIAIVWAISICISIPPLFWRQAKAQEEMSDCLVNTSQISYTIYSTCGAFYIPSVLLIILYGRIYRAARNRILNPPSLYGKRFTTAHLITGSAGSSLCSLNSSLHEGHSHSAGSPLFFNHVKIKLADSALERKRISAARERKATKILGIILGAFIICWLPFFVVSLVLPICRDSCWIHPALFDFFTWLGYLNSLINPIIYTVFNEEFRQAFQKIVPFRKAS
Sequence of D(3) dopamine receptor (P19020 whole entry): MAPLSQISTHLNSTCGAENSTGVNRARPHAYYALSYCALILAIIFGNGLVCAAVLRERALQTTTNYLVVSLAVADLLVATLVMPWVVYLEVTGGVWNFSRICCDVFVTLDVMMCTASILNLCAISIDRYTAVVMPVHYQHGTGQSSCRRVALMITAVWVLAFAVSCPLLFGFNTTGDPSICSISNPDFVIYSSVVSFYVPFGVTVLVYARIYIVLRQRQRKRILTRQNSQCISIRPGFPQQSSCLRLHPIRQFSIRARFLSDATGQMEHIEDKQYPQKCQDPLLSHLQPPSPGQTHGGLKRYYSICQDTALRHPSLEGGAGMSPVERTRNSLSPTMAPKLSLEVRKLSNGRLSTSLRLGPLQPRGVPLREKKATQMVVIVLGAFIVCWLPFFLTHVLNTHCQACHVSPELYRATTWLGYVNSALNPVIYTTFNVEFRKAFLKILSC
T2 sequence (P61169 whole entry): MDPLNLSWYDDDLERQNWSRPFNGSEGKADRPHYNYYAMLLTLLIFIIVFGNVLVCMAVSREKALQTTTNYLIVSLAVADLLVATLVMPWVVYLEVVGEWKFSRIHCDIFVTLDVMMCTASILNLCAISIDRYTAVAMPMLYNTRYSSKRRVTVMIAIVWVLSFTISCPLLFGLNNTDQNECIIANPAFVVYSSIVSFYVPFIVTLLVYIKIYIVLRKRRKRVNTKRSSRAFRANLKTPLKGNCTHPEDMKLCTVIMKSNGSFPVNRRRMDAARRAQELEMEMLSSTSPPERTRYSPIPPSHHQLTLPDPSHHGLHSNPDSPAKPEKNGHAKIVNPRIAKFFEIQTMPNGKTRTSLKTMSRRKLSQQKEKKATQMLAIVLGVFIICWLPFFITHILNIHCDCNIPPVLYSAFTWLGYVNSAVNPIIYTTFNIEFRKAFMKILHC
Sequence of D(3) dopamine receptor (Rattus norvegicus) (P19020 whole entry): as the sequence (P19020 whole entry) above

Row | SMILES | Ki [1] [nM] | Ki [2] [nM] | Ki [3] [nM] | Ki [4] [nM] | Ki [11] [nM] | also measured
1 | CCCN(CCCc1ccccc1)C1CCc2ccc3[nH]cc(C=O)c3c2C1 (stereo unspecified) | 11 | 2 | 13 | 42 |  | 
2 | C=CCN(CCC)C1CCc2ccc3[nH]cc(C=O)c3c2C1 (stereo unspecified) | 49 |  | 59 | 130 |  | ED50 [5]: Weak activity; ED50 [6]: 0.16 µmol/kg; ED50 [7]: inactive; ED50 [8]: 0.19 µmol/kg; ED50 [9]: 0.19 µmol/kg; ED50 [10]: inactive
3 | CCCNC1CCc2ccc3[nH]ccc3c2C1 (stereo unspecified) | 483 | 69 |  | 115 | 48 | 
4 | CCCN(CCCc1ccccc1OC)C1CCc2ccc3[nH]ccc3c2C1 (stereo unspecified) | 40 | 2.5 |  | 10 | 4.8 | 
5 | CCCN(CCc1cccs1)C1CCc2ccc3[nH]ccc3c2C1 (stereo unspecified) |  | 13 |  | 5.5 | 5.5 | inhibition [12]: < 45%
6 | CCCN(CCCCN1C(=O)CC(C)(C)CC1=O)C1CCc2ccc3[nH]ccc3c2C1 (stereo unspecified) | 224 | 26 |  | 29 | 15 | 
7 | CCCN(CCCOc1cccc(Cl)c1)C1CCc2ccc3[nH]ccc3c2C1 (stereo unspecified) | 243 | 13 |  | 20 | 15 | 
8 | CCCN(CC1CC1)C1CCc2ccc3[nH]cc(C=O)c3c2C1 (stereo unspecified) | 196 | 24 |  | 164 |  | ED50 [13]: inactive; ED50 [6]: 0.33 µmol/kg; ED50 [14]: inactive; ED50 [8]: 0.23 µmol/kg; ED50 [9]: 0.34 µmol/kg; ED50 [15]: inactive
9 | CCCN(CCCc1ccccc1OC)C1CCc2ccc3[nH]cc(C=O)c3c2C1 (stereo unspecified) | 11 | 3.4 | 14 | 84 |  | 
10 | CN(C)C1CCc2ccc3[nH]ccc3c2C1 (stereo unspecified) | 270 |  |  | 383 |  | 
11 | CCCN(C)C1CCc2ccc3[nH]cc(C=O)c3c2C1 (stereo unspecified) | 109 | 16 | 151 | 258 |  | 
12 | CCCN(CCC)CC1CCc2ccc3[nH]ccc3c2C1 (stereo unspecified) |  |  |  |  | > 1000 | 
13 | O=Cc1c[nH]c2ccc3c(c12)CC(N1CCCCCC1)CC3 (stereo unspecified) |  |  | > 1000 |  |  | 
14 | CCCN(CCCCN1C(=O)CC(C)(C)CC1=O)C1CCc2ccc3[nH]cc(C=O)c3c2C1 (stereo unspecified) | 115 | 9.8 | 136 | 450 |  | 
15 | CCCN(CCc1ccccc1)C1CCc2ccc3[nH]cc(C=O)c3c2C1 (stereo unspecified) | 56 | 2.8 | 62 | 81 |  | 
16 | CCCN(CCC)[C@H]1CCc2ccc3[nH]ccc3c2C1 |  |  |  |  |  | ED50 [16]: inactive
17 | CCCN(CCC)[C@@H]1CCc2ccc3[nH]cc(C=O)c3c2C1 |  |  |  |  |  | ED50 [17]: Weak activity; ED50 [18]: Weak activity; ED50 [19]: inactive
18 | CCCN(CC1CC1)C1CCc2ccc3[nH]ccc3c2C1 (stereo unspecified) |  | 75 |  | 50 | 33 | inhibition [12]: < 45%; ED50 [6]: 0.11 µmol/kg; ED50 [20]: 1.4 µmol/kg; ED50 [8]: 0.11 µmol/kg; ED50 [21]: 1.18 µmol/kg; ED50 [9]: 0.18 µmol/kg; ED50 [22]: inactive
19 | c1cc2c3c(ccc2[nH]1)CCC(N1CCCCCC1)C3 (stereo unspecified) |  | 340 |  |  | 100 | inhibition [12]: < 45%; inhibition [23]: < 45%
20 | CCCN(CC(C)C)[C@@H]1CCc2ccc3[nH]cc(C=O)c3c2C1 |  | 6.5 | 28 | 100 |  | 
21 | CCCN(CCc1cccs1)C1CCc2ccc3[nH]cc(C=O)c3c2C1 (stereo unspecified) | 46 | 2 | 25 | 48 |  | ED50 [24]: Weak activity; ED50 [6]: 0.044 µmol/kg; ED50 [25]: Weak activity; ED50 [7]: inactive; ED50 [8]: 0.082 µmol/kg; ED50 [9]: 0.11 µmol/kg
22 | CCCN(CCCCN1C(=O)CC(C)(C)CC1=O)[C@@H]1CCc2ccc3[nH]ccc3c2C1 |  |  |  |  | 6.5 | 
23 | CCCN(CCc1ccccc1)C1CCc2ccc3[nH]ccc3c2C1 (stereo unspecified) | 249 | 7.4 | 5.5 | 18 |  | 
24 | CCCN(C)C1CCc2ccc3[nH]ccc3c2C1 (stereo unspecified) |  | 170 |  | 113 | 33 | inhibition [12]: < 45%
25 | CCCN(CCC)[C@H]1CCc2ccc3[nH]cc(C=O)c3c2C1 |  |  |  |  |  | ED50 [26]: Weak activity; ED50 [25]: Weak activity; ED50 [27]: inactive
26 | CCCNC1CCc2ccc3[nH]cc(C=O)c3c2C1 (stereo unspecified) | 227 | 27 | 60 |  |  | 
27 | CN(C)[C@@H]1CCc2ccc3[nH]ccc3c2C1 | 228 |  |  | 270 |  | 
28 | CCCN(CCC)C1CCc2ccc3[nH]ccc3c2C1 (stereo unspecified) |  | 39 |  |  |  | 
